The values below come from PMC12461553 (RSC Advances, 2025).

In one test the test system is 4T1 cells. Kind of test: SRB cytotoxicity assay, 4T1. Format: cell-based, murine. As to conditions: Mus musculus, 4T1, 48 h, read-out: Average cell death (%) 4T1. In a few lines:
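Single-dose screen: cells in DMEM/10% FBS at 37 °C, 5% CO2, seeded at 3000 per well, attached 24 h, then exposed to test compound at 25 μM final for 48 h. Fixed in cold 10% TCA, 1 h, 4 °C; stained 0.057% SRB, 30 min, dark, room temperature; rinsed with 1% acetic acid; dye solubilised in Tris base pH 10.5; absorbance 510 nm; percent cell death.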

In a further test the test system is MCF-7 cells. Kind of test: SRB cytotoxicity assay, MCF-7. It counts as cell-based, human.
For test [1], the system named is MDA-MB-231 cells. Kind of test: SRB cytotoxicity assay, MDA-MB-231. Format: cell-based, human.
Test [2] deals with BCL-2 and Survivin expression in MDA-MB-231 cells. Kind of test: Gene expression analysis by RT-qPCR. It counts as cell-based, human. A digest of the protocol:
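Cells were treated 48 h with varying test compound concentrations, then total RNA was extracted and checked spectrophotometrically. 2 μg RNA was reverse-transcribed to cDNA. BCL2 and Survivin transcripts were measured by RT-qPCR and quantified by the 2−ΔΔCt method against β2-microglobulin as reference gene.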

Test [3] relates to MDA-MB-231 cells. Kind of test: 3D spheroid. It counts as cell-based, human. The note with it: MDA-MB-231, methylcellulose, 8 days. In a few lines:
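Single-cell suspensions in 1.5% methylcellulose/DMEM with 20% FBS were seeded at 1 × 10^5 cells per well over a 1% agarose–DMEM base for non-adherent growth. Cells were treated with test compound (0.5, 1, 2 μM) or doxorubicin and incubated 8 days. Spheres (≥20 cells) were imaged by fluorescence microscopy and counted per microscopic field.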

Setting [4] is: Homo sapiens, MCF7, 48 h, read-out: Average cell death (%) MCF-7.
Setting [5] is: Homo sapiens, MDA-MB-231, 48 h, read-out: Average cell death (%) MDA-MB-231.

In the case of `Cn1c2ccccc2c2c(C(=O)c3ccccc3)c(-c3ccccc3)n(Cc3ccccc3)c(=O)c21` [9a, 4-Benzoyl-2-benzyl-9-methyl-3-phenyl-2,9-dihydro-1H-pyrido[3,4-b]indol-1-one], the cytotoxicity at 25 µM is 47.8 ± 3.32% with 4T1 cells, 9.16 ± 2.08% in the test on MCF-7 cells (setting [4]) and 32.8 ± 3.16% with MDA-MB-231 cells [1] (setting [5]).

With `COc1ccc(C(=O)c2c(-c3ccccc3)n(Cc3ccccc3)c(=O)c3c2c2ccccc2n3C)cc1` [9b, 2-Benzyl-4-(4-methoxybenzoyl)-9-methyl-3-phenyl-2,9-dihydro-1H-pyrido[3,4-b]indol-1-one], the cytotoxicity at 25 µM in the test on 4T1 cells was determined as 39.8 ± 4.02%; with MCF-7 cells (setting [4]) it was 18.3 ± 3.05%; with MDA-MB-231 cells [1] (setting [5]), 20.2 ± 2.16%.

For `Cn1c2ccccc2c2c(C(=O)c3ccc(C(F)(F)F)cc3)c(-c3ccccc3)n(Cc3ccccc3)c(=O)c21` [9d, 2-Benzyl-9-methyl-3-phenyl-4-(4-(trifluoromethyl)benzoyl)-2,9-dihydro-1H-pyrido[3,4-b]indol-1-one], the cytotoxicity at 25 µM in the test with 4T1 cells is 15.5 ± 2.15%; with MCF-7 cells (setting [4]), 14.2 ± 1.03%; in the test on MDA-MB-231 cells [1] (setting [5]) it was 11.3 ± 0.53%.

With `Cn1c2ccccc2c2c(C(=O)c3ccc(F)cc3)c(-c3ccccc3)n(Cc3ccccc3)c(=O)c21` [9e, 2-Benzyl-4-(4-fluorobenzoyl)-9-methyl-3-phenyl-2,9-dihydro-1H-pyrido[3,4-b]indol-1-one], the values for the cytotoxicity at 25 µM in the test on 4T1 cells, in the test on MCF-7 cells (setting [4]) and in the test on MDA-MB-231 cells [1] (setting [5]) were 32.2 ± 4.11%, 2 ± 0.52% and 7.54 ± 0.71%, respectively.

Regarding `Cn1c2ccccc2c2c(C(=O)c3ccccc3)c(-c3ccccc3)n(CCc3ccccc3)c(=O)c21` [10a, 4-Benzoyl-9-methyl-2-phenethyl-3-phenyl-2,9-dihydro-1H-pyrido[3,4-b]indol-1-one], the cytotoxicity at 25 µM in the test with 4T1 cells turned out to be 46.6 ± 2.18%; in the test with MCF-7 cells (setting [4]), 1.67 ± 0.3%; in the test with MDA-MB-231 cells [1] (setting [5]) it was 3.66 ± 0.31%.

As to `COc1ccc(C(=O)c2c(-c3ccccc3)n(CCc3ccccc3)c(=O)c3c2c2ccccc2n3C)cc1` [10b, 4-(4-Methoxybenzoyl)-9-methyl-2-phenethyl-3-phenyl-2,9-dihydro-1H-pyrido[3,4-b]indol-1-one], the cytotoxicity at 25 µM in the test with 4T1 cells stood at 49.9 ± 3.23%; with MCF-7 cells (setting [4]) it was 10.1 ± 2.2%; in the test with MDA-MB-231 cells [1] (setting [5]), 2.64 ± 0.7%.

For `Cc1ccc(C(=O)c2c(-c3ccccc3)n(CCc3ccccc3)c(=O)c3c2c2ccccc2n3C)cc1` [10c, 9-Methyl-4-(4-methylbenzoyl)-2-phenethyl-3-phenyl-2,9-dihydro-1H-pyrido[3,4-b]indol-1-one], the figures for the cytotoxicity at 25 µM with 4T1 cells, in the test with MCF-7 cells (setting [4]) and in the test with MDA-MB-231 cells [1] (setting [5]) were 60.5 ± 3.07%, 26.2 ± 4.15% and 15.6 ± 1.15%, respectively.

For `Cn1c2ccccc2c2c(C(=O)c3ccc(C(F)(F)F)cc3)c(-c3ccccc3)n(CCc3ccccc3)c(=O)c21` [10d, 9-Methyl-2-phenethyl-3-phenyl-4-(4-(trifluoromethyl)benzoyl)-2,9-dihydro-1H-pyrido[3,4-b]indol-1-one], the cytotoxicity at 25 µM in the test on 4T1 cells came to 22 ± 2.05%; with MCF-7 cells (setting [4]), 9.32 ± 1%; with MDA-MB-231 cells [1] (setting [5]) it was 11.5 ± 0.95%.

As to `Cn1c2ccccc2c2c(C(=O)c3ccc(F)cc3)c(-c3ccccc3)n(CCc3ccccc3)c(=O)c21` [10e, 4-(4-Fluorobenzoyl)-9-methyl-2-phenethyl-3-phenyl-2,9-dihydro-1H-pyrido[3,4-b]indol-1-one], the cytotoxicity at 25 µM in the test on 4T1 cells came to 13.5 ± 1.16%; in the test on MCF-7 cells (setting [4]), 8.92 ± 0.8%; with MDA-MB-231 cells [1] (setting [5]), 4 ± 0.41%.

As to `CCCCn1c(-c2ccccc2)c(C(=O)c2ccccc2)c2c3ccccc3n(C)c2c1=O` [11a, 4-Benzoyl-2-butyl-9-methyl-3-phenyl-2,9-dihydro-1H-pyrido[3,4-b]indol-1-one], the cytotoxicity at 25 µM in the test with MDA-MB-231 cells [1] (setting [5]) was determined as 36.6 ± 3.2%.

For the compound `CCCCn1c(-c2ccccc2)c(C(=O)c2ccc(OC)cc2)c2c3ccccc3n(C)c2c1=O` [11b, 2-Butyl-4-(4-methoxybenzoyl)-9-methyl-3-phenyl-2,9-dihydro-1H-pyrido[3,4-b]indol-1-one], the cytotoxicity at 25 µM in the test on MDA-MB-231 cells [1] (setting [5]) worked out at 30.3 ± 1.2%.

Take `CCCCn1c(-c2ccccc2)c(C(=O)c2ccc(C)cc2)c2c3ccccc3n(C)c2c1=O` [11c, 2-Butyl-9-methyl-4-(4-methylbenzoyl)-3-phenyl-2,9-dihydro-1H-pyrido[3,4-b]indol-1-one]: the cytotoxicity at 25 µM in the test with MDA-MB-231 cells [1] (setting [5]) came to 31.2 ± 1.6%.

For `CCCCn1c(-c2ccccc2)c(C(=O)c2ccc(C(F)(F)F)cc2)c2c3ccccc3n(C)c2c1=O` [11d, 2-Butyl-9-methyl-3-phenyl-4-(4-(trifluoromethyl)benzoyl)-2,9-dihydro-1H-pyrido[3,4-b]indol-1-one], in the test with MDA-MB-231 cells [1] (setting [5]), the cytotoxicity at 25 µM stood at 14.7 ± 2.9%.

Consider `CCCCn1c(-c2ccccc2)c(C(=O)c2ccc(F)cc2)c2c3ccccc3n(C)c2c1=O` [11e, 2-Butyl-4-(4-fluorobenzoyl)-9-methyl-3-phenyl-2,9-dihydro-1H-pyrido[3,4-b]indol-1-one], for which the cytotoxicity at 25 µM in the test on MDA-MB-231 cells [1] (setting [5]) stood at 31.8 ± 1.8%.

`Cn1c2ccccc2c2c(C(=O)c3ccccc3)c(-c3ccccc3)n(-c3nc4ccccc4s3)c(=O)c21` [12a, 2-(Benzo[d]thiazol-2-yl)-4-benzoyl-9-methyl-3-phenyl-2,9-dihydro-1H-pyrido[3,4-b]indol-1-one]: the cytotoxicity at 25 µM in the test with MDA-MB-231 cells [1] (setting [5]) amounted to 26.9 ± 2.6%.

Regarding `COc1ccc(C(=O)c2c(-c3ccccc3)n(-c3nc4ccccc4s3)c(=O)c3c2c2ccccc2n3C)cc1` [12b, 2-(Benzo[d]thiazol-2-yl)-4-(4-methoxybenzoyl)-9-methyl-3-phenyl-2,9-dihydro-1H-pyrido[3,4-b]indol-1-one], the cytotoxicity at 25 µM with MDA-MB-231 cells [1] (setting [5]) is 4.08 ± 1.1%.

Regarding `Cc1ccc(C(=O)c2c(-c3ccccc3)n(-c3nc4ccccc4s3)c(=O)c3c2c2ccccc2n3C)cc1` [12c, 2-(Benzo[d]thiazol-2-yl)-9-methyl-4-(4-methylbenzoyl)-3-phenyl-2,9-dihydro-1H-pyrido[3,4-b]indol-1-one], in the test with MDA-MB-231 cells [1] (setting [5]), the cytotoxicity at 25 µM came to 31.3 ± 4%.

`Cn1c2ccccc2c2c(C(=O)c3ccc(C(F)(F)F)cc3)c(-c3ccccc3)n(-c3nc4ccccc4s3)c(=O)c21` [12d, 2-(Benzo[d]thiazol-2-yl)-9-methyl-3-phenyl-4-(4-(trifluoromethyl)benzoyl)-2,9-dihydro-1H-pyrido[3,4-b]indol-1-one]: the cytotoxicity at 25 µM in the test on MDA-MB-231 cells [1] (setting [5]) came out at 24.5 ± 2.7%.

As to `Cn1c2ccccc2c2c(C(=O)c3ccc(F)cc3)c(-c3ccccc3)n(-c3nc4ccccc4s3)c(=O)c21` [12e, 2-(Benzo[d]thiazol-2-yl)-4-(4-fluorobenzoyl)-9-methyl-3-phenyl-2,9-dihydro-1H-pyrido[3,4-b]indol-1-one], the cytotoxicity at 25 µM in the test on MDA-MB-231 cells [1] (setting [5]) came to 34.9 ± 1.7%.

Take `N.N.[Cl][Pt][Cl]` [Cisplatin, reference compound]: the “Average cell death (%) MCF-7” value in the test on MCF-7 cells (at 100 μM, SRB assay) is reported as 80 ± 6.2%. In addition, the “Average cell death (%) MDA-MB-231” value with MDA-MB-231 cells [1] (at 100 μM, SRB assay) worked out at 75 ± 4.3%.

For `COc1cccc2c1C(=O)c1c(O)c3c(c(O)c1C2=O)C[C@@](O)(C(=O)CO)C[C@@H]3O[C@H]1C[C@H](N)[C@H](O)[C@H](C)O1` [Doxorubicin, reference compound], the “Expression of BCL-2” value in test [2] was “markedly reduced”. The “Expression of Survivin” value in test [2] is on record as “markedly reduced”. For the same compound, the cytotoxicity at 5 µM with MCF-7 cells (setting [4]) is 85 ± 5.3%; in the test with MDA-MB-231 cells [1] (setting [5]), 80 ± 3.3%. In addition, in the test on MDA-MB-231 cells [3], the Sphere formation result is “completely abrogated sphere formation”.
